# Positions of bridges follow the written chain, without caps; N, C: chain ends. Non-standard residues stand in square brackets, D forms with d. Residues, ends and D or L forms follow the SMILES beside them. 1Nal = N[C@@H](Cc1cccc2ccccc12)C(=O)O
# What was measured:
# [1] = biological target: Sodium channel protein type 9 subunit alpha (Homo sapiens, UniProt Q15858); assay: Inhibition of human Nav1.7 expressed in HEK293 cells assessed as inward peak current by ion-works quattro patch clamp electrophysiology method; assay type: cell-based
# [2] = biological target: Sodium channel protein type 5 subunit alpha (Homo sapiens, UniProt Q14524); assay: Inhibition of human Nav1.5 expressed in HEK293 cells assessed as inward peak current by ion-works quattro patch clamp electrophysiology method; assay type: cell-based
# In short: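 Stable HEK293 line expressing human NaV1.5, recorded by population patch clamp on the IonWorks Quattro.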
# Chain of Sodium channel protein type 5 subunit alpha (Q14524 whole entry): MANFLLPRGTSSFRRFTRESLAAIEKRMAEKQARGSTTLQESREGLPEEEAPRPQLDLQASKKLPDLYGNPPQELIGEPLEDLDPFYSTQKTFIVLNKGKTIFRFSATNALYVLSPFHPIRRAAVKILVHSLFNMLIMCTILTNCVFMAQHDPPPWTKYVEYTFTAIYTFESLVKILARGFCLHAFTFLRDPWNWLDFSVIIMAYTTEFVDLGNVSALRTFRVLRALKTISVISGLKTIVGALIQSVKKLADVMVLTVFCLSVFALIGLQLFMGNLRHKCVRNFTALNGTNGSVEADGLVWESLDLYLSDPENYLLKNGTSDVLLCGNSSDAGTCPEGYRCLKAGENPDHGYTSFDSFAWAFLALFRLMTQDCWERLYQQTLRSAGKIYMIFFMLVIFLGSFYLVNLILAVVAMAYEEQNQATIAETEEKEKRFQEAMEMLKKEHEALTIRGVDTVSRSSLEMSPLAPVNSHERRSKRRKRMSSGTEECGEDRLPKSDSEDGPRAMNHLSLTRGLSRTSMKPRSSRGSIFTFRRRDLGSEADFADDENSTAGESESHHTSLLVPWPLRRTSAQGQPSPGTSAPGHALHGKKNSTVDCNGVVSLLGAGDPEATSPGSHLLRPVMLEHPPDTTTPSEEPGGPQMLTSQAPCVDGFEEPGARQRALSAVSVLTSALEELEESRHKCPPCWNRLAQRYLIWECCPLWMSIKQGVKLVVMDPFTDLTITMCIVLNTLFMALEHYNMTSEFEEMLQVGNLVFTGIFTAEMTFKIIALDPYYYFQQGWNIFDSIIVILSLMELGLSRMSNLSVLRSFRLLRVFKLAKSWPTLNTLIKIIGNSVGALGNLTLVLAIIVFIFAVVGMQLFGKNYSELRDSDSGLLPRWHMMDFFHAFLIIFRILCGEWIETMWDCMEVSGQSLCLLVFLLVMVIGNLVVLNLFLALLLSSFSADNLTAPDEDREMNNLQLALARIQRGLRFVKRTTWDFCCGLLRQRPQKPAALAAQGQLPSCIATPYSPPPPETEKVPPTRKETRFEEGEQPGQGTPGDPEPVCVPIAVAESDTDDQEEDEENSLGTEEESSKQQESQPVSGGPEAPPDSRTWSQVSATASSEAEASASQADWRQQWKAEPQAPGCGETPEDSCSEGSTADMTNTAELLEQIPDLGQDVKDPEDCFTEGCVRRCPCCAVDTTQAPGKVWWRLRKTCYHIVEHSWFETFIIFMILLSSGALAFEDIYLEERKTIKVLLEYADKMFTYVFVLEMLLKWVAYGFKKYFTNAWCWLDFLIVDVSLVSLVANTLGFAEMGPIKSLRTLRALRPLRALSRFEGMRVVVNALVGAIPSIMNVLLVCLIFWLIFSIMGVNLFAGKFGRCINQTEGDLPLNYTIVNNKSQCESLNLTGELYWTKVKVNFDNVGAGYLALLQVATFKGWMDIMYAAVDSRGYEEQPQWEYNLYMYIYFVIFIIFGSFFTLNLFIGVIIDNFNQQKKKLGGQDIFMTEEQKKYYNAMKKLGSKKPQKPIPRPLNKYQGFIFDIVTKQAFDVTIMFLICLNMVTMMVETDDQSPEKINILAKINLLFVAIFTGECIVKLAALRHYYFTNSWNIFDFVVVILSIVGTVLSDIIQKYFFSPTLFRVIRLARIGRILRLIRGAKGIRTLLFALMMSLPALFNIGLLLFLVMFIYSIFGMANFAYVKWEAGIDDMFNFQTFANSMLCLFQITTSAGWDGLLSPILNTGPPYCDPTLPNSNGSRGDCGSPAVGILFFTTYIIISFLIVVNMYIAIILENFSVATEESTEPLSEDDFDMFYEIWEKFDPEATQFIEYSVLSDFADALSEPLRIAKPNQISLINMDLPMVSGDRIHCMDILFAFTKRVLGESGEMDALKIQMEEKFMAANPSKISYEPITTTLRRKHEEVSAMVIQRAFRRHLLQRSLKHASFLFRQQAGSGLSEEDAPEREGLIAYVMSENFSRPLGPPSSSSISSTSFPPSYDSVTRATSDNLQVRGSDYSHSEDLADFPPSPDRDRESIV
# Chain of Sodium channel protein type 9 subunit alpha (Q15858 whole entry): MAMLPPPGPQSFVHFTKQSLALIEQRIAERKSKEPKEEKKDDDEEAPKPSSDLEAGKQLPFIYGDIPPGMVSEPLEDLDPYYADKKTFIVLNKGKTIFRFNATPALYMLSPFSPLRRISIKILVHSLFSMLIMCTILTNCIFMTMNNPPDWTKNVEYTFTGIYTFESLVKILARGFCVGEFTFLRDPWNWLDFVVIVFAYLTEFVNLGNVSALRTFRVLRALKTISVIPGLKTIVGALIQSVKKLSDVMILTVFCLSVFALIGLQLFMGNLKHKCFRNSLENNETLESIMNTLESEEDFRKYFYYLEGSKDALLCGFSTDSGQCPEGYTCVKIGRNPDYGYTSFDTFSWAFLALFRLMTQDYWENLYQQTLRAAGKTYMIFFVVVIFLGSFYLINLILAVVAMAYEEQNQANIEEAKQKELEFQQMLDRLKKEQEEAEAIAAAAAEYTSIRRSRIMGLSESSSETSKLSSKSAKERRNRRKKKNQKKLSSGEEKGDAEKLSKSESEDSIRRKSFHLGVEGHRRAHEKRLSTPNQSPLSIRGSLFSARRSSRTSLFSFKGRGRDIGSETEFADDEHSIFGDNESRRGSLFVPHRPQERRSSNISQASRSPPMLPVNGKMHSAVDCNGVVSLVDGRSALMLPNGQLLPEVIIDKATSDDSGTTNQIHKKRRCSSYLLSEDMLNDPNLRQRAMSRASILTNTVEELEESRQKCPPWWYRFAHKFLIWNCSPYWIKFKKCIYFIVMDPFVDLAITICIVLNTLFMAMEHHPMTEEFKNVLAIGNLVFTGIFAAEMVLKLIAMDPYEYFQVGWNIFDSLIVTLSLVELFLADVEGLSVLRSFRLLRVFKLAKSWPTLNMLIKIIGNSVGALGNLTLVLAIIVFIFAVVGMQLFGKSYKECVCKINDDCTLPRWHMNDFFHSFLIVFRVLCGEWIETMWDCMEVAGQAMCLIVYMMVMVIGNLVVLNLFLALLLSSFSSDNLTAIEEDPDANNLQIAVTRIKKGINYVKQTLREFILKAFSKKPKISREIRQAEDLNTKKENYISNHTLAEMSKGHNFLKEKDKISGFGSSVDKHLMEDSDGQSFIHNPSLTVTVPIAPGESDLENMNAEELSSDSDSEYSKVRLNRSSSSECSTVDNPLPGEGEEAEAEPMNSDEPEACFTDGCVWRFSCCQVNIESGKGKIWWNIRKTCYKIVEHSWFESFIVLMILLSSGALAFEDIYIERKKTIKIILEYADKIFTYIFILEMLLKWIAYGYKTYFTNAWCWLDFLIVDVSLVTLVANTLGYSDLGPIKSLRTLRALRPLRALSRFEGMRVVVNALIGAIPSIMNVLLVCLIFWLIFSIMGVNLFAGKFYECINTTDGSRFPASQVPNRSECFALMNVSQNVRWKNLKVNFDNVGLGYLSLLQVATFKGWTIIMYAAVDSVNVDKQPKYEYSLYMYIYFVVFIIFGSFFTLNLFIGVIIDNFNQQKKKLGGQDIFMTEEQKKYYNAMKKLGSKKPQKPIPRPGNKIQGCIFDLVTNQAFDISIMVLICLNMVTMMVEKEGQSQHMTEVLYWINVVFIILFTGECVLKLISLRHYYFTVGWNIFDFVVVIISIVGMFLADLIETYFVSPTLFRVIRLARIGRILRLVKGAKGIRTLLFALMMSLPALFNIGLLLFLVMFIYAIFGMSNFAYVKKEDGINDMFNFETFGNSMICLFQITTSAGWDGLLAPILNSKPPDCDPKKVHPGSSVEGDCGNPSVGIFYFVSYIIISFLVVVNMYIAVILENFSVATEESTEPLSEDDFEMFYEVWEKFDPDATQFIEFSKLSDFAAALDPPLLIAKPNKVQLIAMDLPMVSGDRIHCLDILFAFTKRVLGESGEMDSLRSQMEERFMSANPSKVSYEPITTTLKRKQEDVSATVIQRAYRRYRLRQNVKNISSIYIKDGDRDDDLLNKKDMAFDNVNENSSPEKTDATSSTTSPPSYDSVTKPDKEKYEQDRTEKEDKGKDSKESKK
SMILES,IC50 [1] [nM],IC50 [2] [nM]
"CC[C@H](C)[C@@H]1NC(=O)[C@@H]2CSSC[C@@H]3NC(=O)[C@H](C(C)C)NC(=O)[C@H](CC(C)C)NC(=O)[C@H](CC(N)=O)NC(=O)[C@@H]4CCCN4C(=O)[C@H](CCCNC(=N)N)NC(=O)[C@H](CSSC[C@H](NC(=O)[C@@H](N)CC(=O)O)C(=O)N[C@@H](CC(C)C)C(=O)NCC(=O)N[C@@H](Cc4c[nH]c5ccccc45)C(=O)N[C@@H](CCSC)C(=O)N[C@@H](CCCNC(=N)N)C(=O)N[C@@H](CCCCN)C(=O)N2)NC(=O)[C@H](CSSC[C@@H](C(=O)N[C@@H](CCCCN)C(=O)N[C@@H](Cc2ccc(O)cc2)C(=O)N[C@H](C(=O)N[C@@H](Cc2ccccc2)C(N)=O)C(C)C)NC(=O)[C@H](Cc2c[nH]c4ccccc24)NC(=O)[C@H](CCCCN)NC(=O)[C@H](Cc2cnc[nH]2)NC(=O)[C@H]([C@@H](C)O)NC(=O)[C@H](CCCNC(=N)N)NC(=O)[C@H](CO)NC3=O)NC(=O)[C@H](CCCCN)NC(=O)[C@H](CC(=O)O)NC(=O)[C@H](CC(N)=O)NC(=O)[C@H](CC(=O)O)NC(=O)[C@@H]2CCCN2C1=O (H-DCLGWMRKCIPDNDKCCRPNLVCSRTHKWCKYVF-NH2; disulfide 2-17, 9-23, 16-30)",200,> 5000
"CC[C@H](C)[C@@H]1NC(=O)[C@@H]2CSSC[C@@H]3NC(=O)[C@H](C(C)C)NC(=O)[C@H](CC(C)C)NC(=O)[C@H](Cc4c[nH]c5ccccc45)NC(=O)[C@@H]4CCCN4C(=O)[C@H](CCCNC(=N)N)NC(=O)[C@H](CSSC[C@H](NC(=O)[C@@H](N)CC(=O)O)C(=O)N[C@@H](CC(C)C)C(=O)NCC(=O)N[C@@H](Cc4ccccc4)C(=O)N[C@@H](CCSC)C(=O)N[C@@H](CCCNC(=N)N)C(=O)N[C@@H](CCCCN)C(=O)N2)NC(=O)[C@H](CSSC[C@@H](C(=O)N[C@@H](CCCCN)C(=O)N[C@@H](Cc2ccc(O)cc2)C(=O)N[C@H](C(=O)N[C@@H](Cc2ccccc2)C(N)=O)C(C)C)NC(=O)[C@H](Cc2c[nH]c4ccccc24)NC(=O)[C@H](CCCCN)NC(=O)[C@H](Cc2cnc[nH]2)NC(=O)[C@H]([C@@H](C)O)NC(=O)[C@H](CCCNC(=N)N)NC(=O)[C@H](CO)NC3=O)NC(=O)[C@H](CCCCN)NC(=O)[C@H](CC(=O)O)NC(=O)[C@H](CC(N)=O)NC(=O)[C@H](CC(=O)O)NC(=O)[C@@H]2CCCN2C1=O (H-DCLGFMRKCIPDNDKCCRPWLVCSRTHKWCKYVF-NH2; disulfide 2-17, 9-23, 16-30)",70,> 5000
CC[C@H](C)[C@@H]1NC(=O)[C@@H]2CSSC[C@@H]3NC(=O)[C@H](C(C)C)NC(=O)[C@H](CC(C)C)NC(=O)[C@H](CC(N)=O)NC(=O)[C@@H]4CCCN4C(=O)[C@H](CCCNC(=N)N)NC(=O)[C@H](CSSC[C@H](NC(=O)[C@@H](N)CC(=O)O)C(=O)N[C@@H](CC(C)C)C(=O)NCC(=O)N[C@@H](Cc4ccccc4)C(=O)N[C@@H](CCSC)C(=O)N[C@@H](CCCNC(=N)N)C(=O)N[C@@H](CCCCN)C(=O)N2)NC(=O)[C@@H](CSSC[C@@H](C(=O)N[C@@H](CCCCN)C(=O)N[C@@H](Cc2ccc(O)cc2)C(=O)N[C@H](C(=O)N[C@@H](Cc2ccccc2)C(N)=O)C(C)C)NC(=O)[C@H](Cc2c[nH]c4ccccc24)NC(=O)[C@H](CCCCN)NC(=O)[C@H](Cc2cnc[nH]2)NC(=O)[C@H](C)NC(=O)[C@H](CCCNC(=N)N)NC(=O)[C@H](CO)NC3=O)NC(=O)[C@H](CCCCN)NC(=O)[C@H](CC(=O)O)NC(=O)[C@H](CC(N)=O)NC(=O)[C@H](CC(=O)O)NC(=O)[C@@H]2CCCN2C1=O,260,> 5000
"CC[C@H](C)[C@@H]1NC(=O)[C@@H]2CSSC[C@@H]3NC(=O)[C@H](C(C)C)NC(=O)[C@H](CC(C)C)NC(=O)[C@H](CC(N)=O)NC(=O)[C@@H]4CCCN4C(=O)[C@H](CCCNC(=N)N)NC(=O)[C@H](CSSC[C@H](NC(=O)[C@@H](N)CC(=O)O)C(=O)N[C@@H](CC(C)C)C(=O)NCC(=O)N[C@@H](Cc4ccccc4)C(=O)N[C@@H](CCSC)C(=O)N[C@@H](CCCNC(=N)N)C(=O)N[C@@H](CCCCN)C(=O)N2)NC(=O)[C@H](CSSC[C@@H](C(=O)N[C@@H](CCCCN)C(=O)N[C@@H](Cc2ccc(O)cc2)C(=O)N[C@H](C(=O)N[C@@H](CCC(=O)O)C(N)=O)C(C)C)NC(=O)[C@H](Cc2c[nH]c4ccccc24)NC(=O)[C@H](CCCCN)NC(=O)[C@H](Cc2cnc[nH]2)NC(=O)[C@H]([C@@H](C)O)NC(=O)[C@H](CCCNC(=N)N)NC(=O)[C@H](CO)NC3=O)NC(=O)[C@H](CCCCN)NC(=O)[C@H](CC(=O)O)NC(=O)[C@H](CC(N)=O)NC(=O)[C@H](CC(=O)O)NC(=O)[C@@H]2CCCN2C1=O (H-DCLGFMRKCIPDNDKCCRPNLVCSRTHKWCKYVE-NH2; disulfide 2-17, 9-23, 16-30)",> 5000,> 5000
"CC[C@H](C)[C@@H]1NC(=O)[C@@H]2CSSC[C@@H]3NC(=O)[C@H](C(C)C)NC(=O)[C@H](CC(C)C)NC(=O)[C@H](CC(N)=O)NC(=O)[C@@H]4CCCN4C(=O)[C@H](CCCNC(=N)N)NC(=O)[C@H](CSSC[C@H](NC(=O)[C@@H](N)CC(=O)O)C(=O)N[C@@H](CC(C)C)C(=O)NCC(=O)N[C@@H](Cc4ccccc4)C(=O)N[C@@H](CCSC)C(=O)N[C@@H](CCC(=O)O)C(=O)N[C@@H](CCCCN)C(=O)N2)NC(=O)[C@H](CSSC[C@@H](C(=O)N[C@@H](CCCCN)C(=O)N[C@@H](Cc2ccc(O)cc2)C(=O)N[C@H](C(=O)N[C@@H](Cc2ccccc2)C(N)=O)C(C)C)NC(=O)[C@H](Cc2c[nH]c4ccccc24)NC(=O)[C@H](CCCCN)NC(=O)[C@H](Cc2cnc[nH]2)NC(=O)[C@H]([C@@H](C)O)NC(=O)[C@H](CCCNC(=N)N)NC(=O)[C@H](CO)NC3=O)NC(=O)[C@H](CCCCN)NC(=O)[C@H](CC(=O)O)NC(=O)[C@H](CC(N)=O)NC(=O)[C@H](CC(=O)O)NC(=O)[C@@H]2CCCN2C1=O (H-DCLGFMEKCIPDNDKCCRPNLVCSRTHKWCKYVF-NH2; disulfide 2-17, 9-23, 16-30)",860,> 5000
"CC[C@H](C)[C@@H]1NC(=O)[C@@H]2CSSC[C@@H]3NC(=O)[C@H](C(C)C)NC(=O)[C@H](CC(C)C)NC(=O)[C@H](CC(N)=O)NC(=O)[C@@H]4CCCN4C(=O)[C@H](CCCNC(=N)N)NC(=O)[C@H](CSSC[C@H](NC(=O)[C@@H](N)CC(=O)O)C(=O)N[C@@H](CC(C)C)C(=O)NCC(=O)N[C@@H](Cc4ccccc4)C(=O)N[C@@H](CCSC)C(=O)N[C@@H](CCCNC(=N)N)C(=O)N[C@@H](CCCCN)C(=O)N2)NC(=O)[C@H](CSSC[C@@H](C(=O)N[C@@H](CCCCN)C(=O)N[C@@H](CCCCN)C(=O)N[C@H](C(=O)N[C@@H](Cc2ccccc2)C(N)=O)C(C)C)NC(=O)[C@H](Cc2c[nH]c4ccccc24)NC(=O)[C@H](CCCCN)NC(=O)[C@H](Cc2cnc[nH]2)NC(=O)[C@H]([C@@H](C)O)NC(=O)[C@H](CCCNC(=N)N)NC(=O)[C@H](CO)NC3=O)NC(=O)[C@H](CCCCN)NC(=O)[C@H](CC(=O)O)NC(=O)[C@H](CC(N)=O)NC(=O)[C@H](CC(=O)O)NC(=O)[C@@H]2CCCN2C1=O (H-DCLGFMRKCIPDNDKCCRPNLVCSRTHKWCKKVF-NH2; disulfide 2-17, 9-23, 16-30)",> 4900,> 5000
"CC[C@H](C)[C@@H]1NC(=O)[C@@H]2CSSC[C@@H]3NC(=O)[C@H](C(C)C)NC(=O)[C@H](CC(C)C)NC(=O)[C@H](CC(N)=O)NC(=O)[C@@H]4CCCN4C(=O)[C@H](CCCNC(=N)N)NC(=O)[C@H](CSSC[C@H](NC(=O)[C@@H](N)CC(=O)O)C(=O)N[C@@H](CC(C)C)C(=O)NCC(=O)N[C@@H](Cc4ccccc4)C(=O)N[C@@H](CCSC)C(=O)N[C@@H](CCCNC(=N)N)C(=O)N[C@@H](CCCCN)C(=O)N2)NC(=O)[C@H](CSSC[C@@H](C(=O)N[C@@H](CCCCN)C(=O)N[C@@H](Cc2ccc(O)cc2)C(=O)N[C@@H](Cc2cccc4ccccc24)C(=O)N[C@@H](Cc2ccccc2)C(N)=O)NC(=O)[C@H](Cc2c[nH]c4ccccc24)NC(=O)[C@H](CCCCN)NC(=O)[C@H](Cc2cnc[nH]2)NC(=O)[C@H]([C@@H](C)O)NC(=O)[C@H](CCCNC(=N)N)NC(=O)[C@H](CO)NC3=O)NC(=O)[C@H](CCCCN)NC(=O)[C@H](CC(=O)O)NC(=O)[C@H](CC(N)=O)NC(=O)[C@H](CC(=O)O)NC(=O)[C@@H]2CCCN2C1=O (H-DCLGFMRKCIPDNDKCCRPNLVCSRTHKWCKY[1Nal]F-NH2; disulfide 2-17, 9-23, 16-30)",70,> 5000
"CC[C@H](C)[C@@H]1NC(=O)[C@@H]2CSSC[C@@H]3NC(=O)[C@H](C(C)C)NC(=O)[C@H](CC(C)C)NC(=O)[C@H](CC(N)=O)NC(=O)[C@@H]4CCCN4C(=O)[C@H](CCCNC(=N)N)NC(=O)[C@H](CSSC[C@H](NC(=O)[C@@H](N)CC(=O)O)C(=O)N[C@@H](CC(C)C)C(=O)NCC(=O)N[C@@H](Cc4ccccc4)C(=O)N[C@@H](CCSC)C(=O)N[C@@H](CCCNC(=N)N)C(=O)N[C@@H](CCCCN)C(=O)N2)NC(=O)[C@H](CSSC[C@@H](C(=O)N[C@@H](CCCCN)C(=O)N[C@@H](Cc2ccc(O)cc2)C(=O)N[C@H](C(=O)N[C@@H](Cc2ccccc2)C(N)=O)C(C)C)NC(=O)[C@H](Cc2c[nH]c4ccccc24)NC(=O)[C@H](CCCCN)NC(=O)[C@H](Cc2cnc[nH]2)NC(=O)[C@H]([C@@H](C)O)NC(=O)[C@H](CCCNC(=N)N)NC(=O)[C@H](CO)NC3=O)NC(=O)[C@H](CCCCN)NC(=O)[C@H](CC(=O)O)NC(=O)[C@H](CC(N)=O)NC(=O)[C@H](CC(=O)O)NC(=O)[C@H](Cc2c[nH]c3ccccc23)NC1=O (H-DCLGFMRKCIWDNDKCCRPNLVCSRTHKWCKYVF-NH2; disulfide 2-17, 9-23, 16-30)",80,> 5000

# Reference: ChEMBL document CHEMBL3797186, “Single Residue Substitutions That Confer Voltage-Gated Sodium Ion Channel Subtype Selectivity in the NaV1.7 Inhibitory Peptide GpTx-1” (J Med Chem, 2016)
